Reference: ChEMBL document CHEMBL1158787, “Antibiotic terpenoid chloro-dihydroquinones from a new marine actinomycete” (J Nat Prod, 2005)
In brackets after ≈: the same amount, converted by molar mass.

Legend:
[1] = tested on: Enterococcus faecium; test: Antimicrobial activity against vancomycin resistant Enterococcus faecium; format: functional
In short: (§1)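 Broth microdilution: MRSA or VREF grown overnight at 37 °C in GYT medium (0.1% glucose, 0.25% yeast extract, 0.5% tryptone), adjusted to OD 0.04–0.06, then diluted 1:10. Test materials serially diluted 1:2, incubated 16–18 h at 37 °C. Vancomycin (MRSA) or penicillin G (VREF) as positive controls, DMSO as negative control. MIC read from OD600.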

[2] = Cytotoxicity against human […] cell after 72 hrs by MTS assay; format: functional, cell-based
In short: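 HCT-116 colon carcinoma cells were preincubated overnight at 37 °C in 5% CO2/air. Test materials were serially diluted 1:4, with etoposide as positive control and DMSO as negative control. After 72 h, viability was read as MTS reduction to formazan at 490 nm. IC50 was calculated from the curves.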

[3] = tested on: Staphylococcus aureus; test: Antimicrobial activity against methicillin-resistant Staphylococcus aureus; format: functional; in short: as §1

Compound	MIC [1] [mg/L]	IC50 [2] [mg/L]	MIC [3] [mg/L]
Cc1c(O)cc2c(c1O)C(=O)[C@H]1C[C@@H](Cl)C(C)(C)O[C@@]1(C[C@H]1C(C)(C)[C@@H](Cl)CC[C@]1(C)O)C2=O	3.9 (≈ 7.6 µM)	2.4 (≈ 4.67 µM)	1.95 (≈ 3.8 µM)
C=C1CC[C@H](Cl)C(C)(C)[C@@H]1C[C@@]12OC(C)(C)[C@H](Cl)C[C@]1(Cl)C(=O)c1c(cc(O)c(C)c1O)C2=O	3.9 (≈ 7.36 µM)	1.84 (≈ 3.47 µM)	1.9 (≈ 3.59 µM)
Cc1c(O)cc2c(c1O)C(=O)C1=C[C@@H](Cl)C(C)(C)O[C@@]1(C[C@H]1C(C)(C)[C@@H](Cl)CC[C@]1(C)O)C2=O	15.6 (≈ 30.5 µM)	0.97 (≈ 1.9 µM)	15.6 (≈ 30.5 µM)
C=C1CC[C@H](Cl)C(C)(C)[C@@H]1C[C@@]12OC(C)(C)[C@H](Cl)C=C1C(=O)c1c(cc(O)c(C)c1O)C2=O	1.95 (≈ 3.95 µM)		1.95 (≈ 3.95 µM)
